Screens (PubChem)
In the library only some 1.8% were active in any assay of this set; here they are far more common.
Scp1 inh – inhibitors of human Scp-1 phosphatase; Q9GZU7; Recombinant Scp1, phosphopeptide, malachite green phosphate absorbance; inhibition, % at 20 µM; hit rate 0.88% among 340,000; AID 493091;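 active = inhibition above about 50% at 20 µM, limit read from the data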
Target sequence (Q9GZU7 76-261 limits assumed): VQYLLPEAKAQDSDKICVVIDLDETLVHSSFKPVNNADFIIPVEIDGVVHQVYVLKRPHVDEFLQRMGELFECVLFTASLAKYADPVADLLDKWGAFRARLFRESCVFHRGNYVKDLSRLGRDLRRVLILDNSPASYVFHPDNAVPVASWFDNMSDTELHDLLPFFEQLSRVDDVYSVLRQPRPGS
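Test system: SCP-1 phosphatase catalytic domain, residues 76-261 | Compound dosing: One concentration, 20 µM, with 1.0% DMSO | Schedule: 45 min room-temperature reaction, 5 min colour, 30 min stabiliser | Detection: Absorbance at 630 nm | Read-out basis: % inhibition of SCP-1 phosphate liberation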
STEP inh – STEP (human) phosphatase inhibition; P54829; recombinant STEP, OMFP fluorogenic substrate, fluorescence; inhibition, % at 20 µM; hit rate 0.25% among 360,000;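 active = inhibition at 20 µM, scaled per plate between control wells, above about 37%, limit read from the data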
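Material: STEP (striatal-enriched tyrosine phosphatase) enzyme, cell-free; Compound dosing: 20 µM single dose in 1% DMSO; Technique: fluorescence read at 480 nm ex / 540 nm em; Times: reaction 20 min, ambient temperature; Medium: 50 mM Bis-Tris pH 6.0 with 2.5 mM DTT and 0.005% Tween 20; Also added: OMFP at 25 µM.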
LMPTP block – blocks human LMPTP phosphatase; P24666; recombinant LMPTP-A, OMFP fluorogenic substrate, fluorescence intensity; inhibition, % at 20 µM; hit rate 0.22% among 360,000; AID 651560;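 active = compounds that cut the enzyme signal by at least half of the control window in the single-dose screen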
Target sequence (P24666 whole entry, looked up): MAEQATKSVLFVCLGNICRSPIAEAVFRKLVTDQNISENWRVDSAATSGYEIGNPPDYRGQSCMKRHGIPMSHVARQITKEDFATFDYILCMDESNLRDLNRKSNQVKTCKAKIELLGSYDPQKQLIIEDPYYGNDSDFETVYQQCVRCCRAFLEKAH
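material = LMPTP-A | quantity = 0.625 nM enzyme | reagent = OMFP substrate, 400 µM final | buffer or medium = Bis-Tris pH 6.0, DTT, detergent | detection = endpoint fluorescence intensity from OMFP dephosphorylation | dosing = single 20 µM dose | read-out basis = % inhibition relative to no-enzyme and uninhibited control wells | control set = no-enzyme and uninhibited controls | timing = 50 min at room temperature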
DNMT1 inh – blocks human DNA methyltransferase DNMT1; inhibition (reported as % activation of signal), % at 10 µM; DNMT1 molecular beacon, Hinp1I cleavage, fluorescence; P26358; hit rate 0.83% among 360,000; in the data active = inhibition above about 50%
SUMO1-SIM PPI – SUMO1-SIM interaction modulation | inhibition, % at 20 µM | hit rate 0.33% among 360,000 | SUMO1 binding to a labelled peptide, TR-FRET, 1 h; in the data active = inhibition above about 37%
Target sequence (P63165 whole entry, looked up): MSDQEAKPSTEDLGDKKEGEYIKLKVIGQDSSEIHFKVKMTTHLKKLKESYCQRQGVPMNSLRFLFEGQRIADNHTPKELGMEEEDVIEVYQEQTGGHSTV
Scp-1 conf – Scp-1 (human) inhibition, single-dose confirmed; shares compounds with Scp1 inh; recombinant SCP-1 catalytic domain, phosphate release, malachite green absorbance; inhibition, % at 20 µM; hit rate 61% among 2,500; AID 540281
MG interference – interferes with malachite green readout, flagging false Scp-1 hits | shares compounds with Scp1 inh | Colorimetric interference counterscreen, malachite green absorbance 630 nm | apparent inhibition (interference), % at 20 µM | 2,500 tested, under 10 active;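 also: compounds added after enzyme reaction finished so only phosphate colour detection is probed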
Scp-1 Tm shift – validation of human Scp-1 inhibitors by thermal shift binding; shares compounds with Scp1 inh; Recombinant SCP1, Sypro Orange thermal shift Tm; thermal shift relative to vanadate control, % at 40 µM; hit rate 25% among 1,500;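 active = substances whose mean melting-temperature shift, as a percentage of the reference inhibitor's shift, reaches about 5.3%, limit read from the data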
DNMT1 inh conf – DNMT1 inhibition confirmation, single concentration. shares compounds with DNMT1 inh. inhibition, % at 10 µM. DNMT1 molecular beacon HinP1I cleavage, fluorescence. hit rate 8% among 2,300;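 active = average inhibition of at least 30% in the single-concentration confirmation test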
Beacon interf – shows spectral interference in the DNMT1 beacon assay | shares compounds with DNMT1 inh | DNMT1 molecular beacon spectral interference counterscreen, fluorescence 485/520 | activation (fluorescence interference), % at 10 µM | hit rate 1% among 2,300 | AID 602387;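 active = activation of at least 30% at 10 µM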;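 also: DNMT1 catalytic domain with a HinP1I cleavage step and a FAM/dabcyl DNA beacon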
Hits are given with their value; 0 = inactive; - = no result shown.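 The calls were made as follows, unless noted: active = inhibition of at least 30% at 20 µM; inactive = the rest.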

SMILES	Scp1 inh	STEP inh	LMPTP block	DNMT1 inh	SUMO1-SIM PPI	Scp-1 conf	MG interference	Scp-1 Tm shift	DNMT1 inh conf	Beacon interf
CCCn1c(SCC(=O)Nc2cccnc2Cl)n[nH]c1=O	0	0	0	0	0	-	-	-	-	-
C#CCSc1nc2sc3c(c2c(=O)n1C)CCC3	75	93	0	61	0	48	0	0	0	0
COc1ccc(N2CC(O)=C(c3nc(-c4ccccc4)cs3)C2=N)cc1	0	0	0	0	0	-	-	-	-	-
COc1ccc(OCCNC(=O)c2ccc(C)cc2)cc1	0	0	0	0	0	-	-	-	-	-
O=C(CCc1n[nH]c(=O)[nH]c1=O)N/N=C/c1ccco1	81	0	0	51	0	56	0	0	0	0
O=C(O)/C(=C/c1ccco1)NC(=O)c1ccccc1	75	0	0	67	0	42	0	0	0	0
C/C(=N\NC(=O)Cc1cccn1C)c1ccco1	0	0	0	0	0	-	-	-	-	-
C=CCSc1nnc(NC(=O)CSc2nc3ccccc3[nH]2)s1	0	0	0	0	0	-	-	-	-	-
N#C/C(=C\c1ccccc1OCc1ccc(C(=O)O)cc1)C(=O)Nc1ccc(O)cc1	0	0	0	0	0	-	-	-	-	-
Nn1c(SCc2ccc(F)cc2)nnc1-c1ccncc1	0	0	0	0	0	-	-	-	-	-
COc1ccc(S(=O)(=O)Nc2c(C(=O)O)[nH]c3ccc(OC)cc23)c(OC)c1	0	0	0	0	0	-	-	-	-	-
CC(=NNC(=O)c1cccc(S(=O)(=O)N2CCOCC2)c1)c1ccccc1	0	0	0	0	0	-	-	-	-	-
CN1CCN(C(=O)c2ccc(S(=O)(=O)c3ccc(Br)cc3)cc2)CC1	0	0	0	0	0	-	-	-	-	-
CCOC(=O)C1=C(O)/C(=C/c2ccc(CNC(=O)C(=O)Nc3ccc(C)cc3)o2)N=C1C	69	0	0	90	0	0	0	-	0	0
Cc1cc(/C=N/NC(=O)c2cccc(N(C)C)c2)c(C)n1-c1cc(C(=O)O)cc(C(=O)O)c1	66	0	0	81	0	53	0	7.5	0	0
Cc1cc(-c2ccccc2)nc2c(Br)c(C(=O)O)nn12	94.8	0	0	52.3	0	61.3	0	8.2	0	0
O=C(NCCCN1CCCC1=O)c1sc2ccccc2c1Cl	0	0	0	0	0	-	-	-	-	-
CC(C)c1ccc(NC(=O)C2C3C=CC(CC3)C2C(=O)O)cc1 (configuration not stated)	0	0	0	0	0	-	-	-	-	-
O=C(CSc1ccc(Cl)cc1)N1CCN(c2ccc([N+](=O)[O-])cc2Cl)CC1	0	0	0	0	0	-	-	-	-	-
COCCNC(=S)NC1CC2CCCC(C1)N2Cc1cccs1 (configuration not stated)	0	0	0	0	0	-	-	-	-	-
CCN(CC)C(=O)CSc1ncnc2c(-c3cccs3)nsc12	76	0	0	97	0	61	0	6.0	0	0
O=C(CCS(=O)(=O)c1ccc(Br)cc1)NCc1cccs1	86.7	0	0	58.7	0	68.5	0	0	0	0
CCn1nnc(NC(=O)CSc2ccc(Cl)cc2)n1	51	0	0	66	0	72	0	0	0	0
O=C1Cc2cccc(=O)c(O)c2C(=O)O1	-	0	0	81	0	-	-	-	0	0
COc1ccc(/C=C2\SC(=O)N(CCCC(=O)Nc3ccc(C(=O)O)cc3)C2=O)cc1	-	0	0	0	0	-	-	-	-	-
SMILES	Scp1 inh	STEP inh	LMPTP block	DNMT1 inh	SUMO1-SIM PPI	Scp-1 conf	MG interference	Scp-1 Tm shift	DNMT1 inh conf	Beacon interf
Cc1ccoc1C(=O)NCc1occc1C(=O)O	50	0	0	57	0	34	0	0	0	0
O=C(O)c1ccc(COc2c(F)c(F)c(F)c(F)c2F)o1	57	0	0	56	0	48	0	0	0	0
CCCCN(C(=O)Cn1ncc(Cl)c(Cl)c1=O)c1c(N)n(CC(C)C)c(=O)[nH]c1=O	82	0	0	61	0	76	0	6.2	0	0
O=C(NCc1cc(C(F)(F)F)ccc1Cl)c1cccc2c1C(=O)c1ccc(N3CCCCC3)cc1S2(=O)=O	0	0	0	0	0	-	-	-	-	-
N#C/C(=C\c1ccncc1)c1nc2ccccc2[nH]1	0	0	0	0	0	-	-	-	-	-
COc1ccc2c(c1)c1nc3ccccc3nc1n2CCn1c(=O)oc2ccccc21	0	0	0	0	0	-	-	-	-	-
CC(CNC(=O)[C@@H](Cc1ccccc1)NC(=O)CC[C@H]1O[C@@H](n2ccc(=O)[nH]c2=O)[C@H](O)[C@@H]1O)c1ccccc1 (some centres not stated)	-	0	0	0	0	-	-	-	-	-
CCOC(=O)c1cn(-c2nc(-c3ccc(Cl)c(Cl)c3)cs2)c2c(F)c(N3CCOCC3)c(F)cc2c1=O	0	0	0	58.2	0	-	-	-	0	0
CCOc1cccc(=O)c2c(C)n(-c3ccc(C(=O)O)cc3)c(C)c12	60.0	0	0	93.6	40.5	54.7	0	15.1	0	0
O=C(CCS(=O)(=O)c1ccc(Br)cc1)NCc1ccco1	74.7	0	0	57.2	0	66.6	0	0	0	0
Cc1cccc(OCCNS(=O)(=O)c2ccc(Cl)cc2)c1	0	0	0	0	0	-	-	-	-	-
CCCCN1C2=NC(c3ccccc3)CN2c2ccccc21 (configuration not stated)	0	0	0	0	0	-	-	-	-	-
O=c1n(Cc2ccccc2)c(O)c2n1Cc1ccccc1N=C2c1ccc(C(F)(F)F)cc1	-	0	0	0	0	-	-	-	-	-
O=C(CN1C(=O)NC2(CCCC2)C1=O)OCc1cc(=O)n2cc(Br)ccc2n1	55	0	0	58	0	33	0	0	0	0
Nc1c(C(=O)CSc2nccn2-c2cccc(F)c2)c(=O)[nH]c(=O)n1C1CC1	0	0	0	0	0	-	-	-	-	-
N=C1S/C(=C\c2ccccc2F)C(=O)N1c1ccc(F)cc1	87	0	0	60	0	0	0	-	0	0
O=C(O)c1cc(-c2ccco2)nc2ccccc12	59	0	0	61	0	43	0	0	0	0
CCCS(=O)(=O)Nc1ccc(Nc2c3ccccc3nc3ccccc23)c(OC)c1	0	0	0	0	0	-	-	-	-	-
Cc1cccc(NC(=O)CNC(=O)c2cccc(-n3cccc3)c2)c1C	73	0	0	87	0	75	0	0	0	0
